Values after ≈ are worked out from the molar mass of the structure shown. Active and inactive are the calls of the source. The rule behind the calls is not given here.
Experiments:
COLO 205 = assay: Cytotoxicity against human COLO205 cells assessed as cell viability at 0.0000001 to 1 mM after 16 hrs by MTT assay; type: functional, cell-based
Method in brief: (§1)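 Cells seeded and incubated overnight at 37 °C in a CO2 incubator, then exposed to 1 mM, 100 μM, 100 nM and 100 pM (final) for 16 h at 37 °C, 5 % CO2. Medium removed, MTT (1 mg/mL in medium) added for 5 h, formazan dissolved in DMSO, absorbance read at 570 nm. Viability relative to 0.1 % DMSO solvent control (100 %). Triplicates, means.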

[1] = tested on: Mycobacterium tuberculosis; assay: Antitubercular activity against Mycobacterium tuberculosis H37Rv ATCC 27294 assessed as growth inhibition after 28 days by agar dilution method; type: functional; details: H37Rv ATCC 27294, 672 h
Method in brief: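 Agar dilution in Middlebrook 7H11 with 10 % OADC, duplicate plates; compounds dissolved in DMSO and diluted twofold to give ten serial dilutions. Inoculum grown on 7H11/OADC slants, adjusted to 1 mg/mL wet weight in 0.05 % Tween 80 saline, diluted 10−2 (~10^7 cfu/mL); 5 μL spotted. Incubated at 37 °C, read at 28 days; MIC = lowest concentration completely inhibiting growth.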

SUP-T1 = assay: Cytotoxicity against human SupT1 cells assessed as cell viability at 0.0000001 to 1 mM after 16 hrs by MTT assay; type: functional; method in brief: as §1
CHO = assay: Cytotoxicity against CHO cells assessed as cell viability at 0.0000001 to 1 mM after 16 hrs by MTT assay; type: cell-based, Cricetulus griseus; details: chinese hamster; method in brief: as §1
C6 = assay: Cytotoxicity against rat C6 cells assessed as cell viability at 0.0000001 to 1 mM after 16 hrs by MTT assay; type: functional; method in brief: as §1

Q: Which Activity (COLO 205) does the source give for `COC(=O)/C(=C/c1ccccc1)CN1C(=O)C(=O)c2cc(Br)ccc21` here?
A: Its Activity is “Active”.

Q: And the MIC [1]?
A: The MIC was 12.5 µg/mL (≈ 31.2 µM).

Q: And the Activity (SUP-T1)?
A: The Activity was “Active”.

Q: And the Activity (CHO)?
A: Its Activity is “Toxic”.

Q: And the Activity (C6)?
A: The Activity was “Active”.

Q: How did the Activity (COLO 205) turn out when `COC(=O)/C(=C/c1ccccc1)CN1C(=O)C(=O)c2cc(F)ccc21` was run?
A: Its Activity is “Active”.

Q: What about the MIC [1] of the same molecule?
A: The MIC was 12.5 µg/mL (≈ 36.8 µM).

Q: And the Activity (SUP-T1)?
A: Its Activity is “Active”.

Q: And the Activity (CHO)?
A: Its Activity is “Toxic”.

Q: And the Activity (C6)?
A: The Activity was “Active”.

Q: For `NNC(=O)c1ccncc1` [ISONIAZID], which MIC [1] is on record?
A: Its MIC is 0.36 µg/mL (≈ 2.63 µM).

Q: Which MIC [1] does the source give for `CO[C@H]1/C=C/O[C@@]2(C)Oc3c(C)c(O)c4c(O)c(c(/C=N/N5CCN(C)CC5)c(O)c4c3C2=O)NC(=O)/C(C)=C\C=C\[C@H](C)[C@H](O)[C@@H](C)[C@@H](O)[C@@H](C)[C@H](OC(C)=O)[C@@H]1C` [RIFAMPIN] here?
A: Its MIC is 0.1 µg/mL (≈ 0.122 µM).

Q: With `NC(=O)c1cnccn1` [PYRAZINAMIDE] as the molecule, how does the MIC [1] read?
A: Its MIC is 50.8 µg/mL (≈ 412 µM).

Q: Which MIC [1] does the source give for `CC[C@@H](CO)NCCN[C@@H](CC)CO` [ETHAMBUTOL] here?
A: The MIC was 7.64 µg/mL (≈ 37.4 µM).

Q: What does the source list for `COC(=O)/C(=C/c1ccccc1)CN1C(=O)C(=O)c2ccccc21`?
A: Activity (COLO 205): Active; MIC [1]: 25 µg/mL (≈ 77.8 µM); Activity (SUP-T1): Active; Activity (CHO): Toxic; Activity (C6): Active

Q: How did the Activity (COLO 205) turn out when `COC(=O)/C(=C/c1ccc([N+](=O)[O-])cc1)CN1C(=O)C(=O)c2ccccc21` was run?
A: The Activity was “Active”.

Q: And the MIC [1]?
A: The MIC was 6.25 µg/mL (≈ 17.1 µM).

Q: And the Activity (SUP-T1)?
A: Its Activity is “Active”.

Q: And the Activity (CHO)?
A: The Activity was “Toxic”.

Q: What about the Activity (C6) of the same molecule?
A: Its Activity is “Active”.

Q: `COC(=O)/C(=C/c1ccc(Br)cc1)CN1C(=O)C(=O)c2cc(Br)ccc21` was tested. Which Activity (COLO 205) did it give?
A: The Activity was “Active”.

Q: And the MIC [1]?
A: Its MIC is 12.5 µg/mL (≈ 26.1 µM).

Q: And the Activity (SUP-T1)?
A: Its Activity is “Active”.

Q: And the Activity (CHO)?
A: The Activity was “Toxic”.

Q: What about the Activity (C6) of the same molecule?
A: The Activity was “Active”.

Q: What does the source list for `COC(=O)/C(=C/c1ccc([N+](=O)[O-])cc1)CN1C(=O)C(=O)c2cc(Cl)ccc21`?
A: Activity (COLO 205): Active; MIC [1]: 1.56 µg/mL (≈ 3.89 µM); Activity (SUP-T1): Active; Activity (CHO): Toxic; Activity (C6): Active

Q: For `COC(=O)/C(=C/c1ccc(Br)cc1)CN1C(=O)C(=O)c2cc(F)ccc21`, which Activity (COLO 205) is on record?
A: Its Activity is “Active”.

Q: What about the MIC [1] of the same molecule?
A: The MIC was 6.25 µg/mL (≈ 14.9 µM).

Q: What about the Activity (SUP-T1) of the same molecule?
A: The Activity was “Active”.

Q: And the Activity (CHO)?
A: Its Activity is “Toxic”.

Q: And the Activity (C6)?
A: The Activity was “Active”.

Q: What does the source list for `COC(=O)/C(=C/c1ccc(Br)cc1)CN1C(=O)C(=O)c2ccccc21`?
A: Activity (COLO 205): Active; MIC [1]: 25 µg/mL (≈ 62.5 µM); Activity (SUP-T1): Active; Activity (CHO): Toxic; Activity (C6): Active

Q: `COC(=O)/C(=C/c1ccc([N+](=O)[O-])cc1)CN1C(=O)C(=O)c2cc(F)ccc21` was tested. Which Activity (COLO 205) did it give?
A: The Activity was “Active”.

Q: What about the MIC [1] of the same molecule?
A: The MIC was 1.56 µg/mL (≈ 4.06 µM).

Q: What about the Activity (SUP-T1) of the same molecule?
A: The Activity was “Active”.

Q: And the Activity (CHO)?
A: The Activity was “Toxic”.

Q: And the Activity (C6)?
A: Its Activity is “Active”.

Q: `COC(=O)/C(=C/c1ccc([N+](=O)[O-])cc1)CN1C(=O)C(=O)c2cc(Br)ccc21` was tested. Which Activity (COLO 205) did it give?
A: Its Activity is “Active”.

Q: And the MIC [1]?
A: Its MIC is 1.56 µg/mL (≈ 3.5 µM).

Q: What about the Activity (SUP-T1) of the same molecule?
A: Its Activity is under 20%.

Q: What about the Activity (CHO) of the same molecule?
A: Its Activity is “Non-toxic”.

Q: What about the Activity (C6) of the same molecule?
A: The Activity was under 20%.

Q: What does the source list for `COC(=O)/C(=C/c1ccccc1)CN1C(=O)C(=O)c2cc(Cl)ccc21`?
A: Activity (COLO 205): Active; MIC [1]: 12.5 µg/mL (≈ 35.1 µM); Activity (SUP-T1): Active; Activity (CHO): Toxic; Activity (C6): Active

Q: Which Activity (COLO 205) does the source give for `COC(=O)/C(=C/c1ccc(Br)cc1)CN1C(=O)C(=O)c2cc(Cl)ccc21` here?
A: Its Activity is “Active”.

Q: And the MIC [1]?
A: Its MIC is 6.25 µg/mL (≈ 14.4 µM).

Q: What about the Activity (SUP-T1) of the same molecule?
A: Its Activity is “Active”.

Q: What about the Activity (CHO) of the same molecule?
A: Its Activity is “Toxic”.

Q: What about the Activity (C6) of the same molecule?
A: The Activity was “Active”.
